From ChEMBL document CHEMBL1123507, “Antipicornavirus activity of substituted phenoxybenzenes and phenoxypyridines” (J Med Chem, 1986)
≈ marks a conversion by molar mass, not a printed value.

How the values were obtained:
Enterovirus [1] = assay: Compound was evaluated for inhibition of rhinovirus RV-Hanks 75%; assay type: functional
Enterovirus [2] = assay: Compound was evaluated for inhibition of rhinovirus RV-Hanks at a dose of 50 ug/mL by <50%; assay type: functional
Enterovirus [3] = assay: Antiviral activity against rhinovirus RV-4; assay type: functional
Method in brief: (§1)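 HeLa monolayers were seeded at (1.0-1.3) × 10^5 cells/well, grown 24 h at 36 °C in 5% CO2 to 60–75% cover, then refed with maintenance medium (1-2% heat-inactivated FCS) containing two-fold serial compound dilutions made from a 200 μg/mL stock in Me2SO/medium, with final Me2SO ≤0.1%. Cells were challenged with 10-100 TCID50 virus, and CPE was read microscopically at 48 and 72 h. MIC50 was the lowest concentration giving ≥50% CPE reduction versus virus control. Cytotoxicity was the lowest concentration causing cell death, a growth change or a morphology change in uninfected cultures.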

Enterovirus [4] = assay: Antiviral activity against rhinovirus RV-74; assay type: functional; method in brief: as §1
Enterovirus [5] = assay: Antiviral activity against rhinovirus RV-10; assay type: functional; method in brief: as §1
Mengo virus = assay: Antiviral activity against mengo; assay type: functional; conditions: Cardiovirus A; method in brief: as §1
Enterovirus [6] = assay: Lowest concentration to reduce viral effect by 50% or more against Rhinovirus (RV)-2; assay type: functional; method in brief: as §1
Enterovirus [7] = assay: Antiviral activity against rhinovirus RV-33; assay type: functional; method in brief: as §1
Coxsackievirus [8] = assay: Antiviral activity against rhinovirus Coxsackie B3; assay type: functional; method in brief: as §1
Enterovirus [9] = assay: Antiviral activity against rhinovirus RV-55; assay type: functional; method in brief: as §1
Enterovirus [10] = assay: Antiviral activity against rhinovirus RV-44; assay type: functional; method in brief: as §1
Echovirus = assay: Antiviral activity against Echo 12; assay type: functional; method in brief: as §1
Enterovirus [11] = assay: Antiviral activity against rhinovirus RV-9; assay type: functional; method in brief: as §1
Enterovirus [12] = assay: Antiviral activity against rhinovirus RV-39; assay type: functional; method in brief: as §1
Enterovirus [13] = assay: Antiviral activity against rhinovirus RV-64; assay type: functional; method in brief: as §1
Enterovirus [14] = assay: Antiviral activity against rhinovirus RV-32; assay type: functional; method in brief: as §1
Enterovirus [15] = assay: Antiviral activity against rhinovirus RV-1B; assay type: functional; method in brief: as §1
Enterovirus [16] = assay: Compound was evaluated for inhibition of rhinovirus RV-Hanks at a dose of 50 ug/mL by < 50%; assay type: functional
Coxsackievirus [17] = assay: Antiviral activity against coxsackie B4; assay type: functional; method in brief: as §1
Enterovirus [18] = assay: Lowest concentration to reduce viral effect by 50% or more against Rhinovirus (RV)-1A; assay type: functional; method in brief: as §1
Enterovirus [19] = assay: Antiviral activity against rhinovirus RV-68; assay type: functional; method in brief: as §1
HeLa = assay: Cytotoxicity concentration in HeLa cells; assay type: cell-based; conditions: human; method in brief: as §1
Enterovirus [20] = assay: Antiviral activity against rhinovirus RV-8; assay type: functional; method in brief: as §1
Enterovirus C = assay: Antiviral activity against Poliovirus type 2; assay type: functional
Method in brief: (§2)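 HeLa monolayers (1.0-1.3×10^5 cells/well, grown 24 h at 36 °C to 60-75% cover) refed with maintenance E-MEM (1-2% heat-inactivated FCS) holding two-fold serial dilutions from a 200 μg/mL DMSO stock (final DMSO ≤0.1%). Challenged with 10-100 TCID50 virus, 36 °C, 5% CO2. CPE read microscopically at 48 and 72 h. MIC50 is the lowest concentration cutting CPE ≥50% vs virus control.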

Enterovirus [21] = assay: Antiviral activity against rhinovirus RV-5; assay type: functional; method in brief: as §1
Enterovirus [22] = assay: Antiviral activity against rhinovirus RV-49; assay type: functional; method in brief: as §1
Enterovirus [23] = assay: Antiviral activity against rhinovirus RV-13; assay type: functional; method in brief: as §1
Coxsackievirus [24] = assay: Ratio of the MIC50 of 6-(4-Nitro-phenoxy)-nicotinonitrile compared to compound obtained in the same test for coxsackie A21; assay type: functional
Method in brief: (§3)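 Relative activity was calculated as the MIC50 of the positive control 5-cyano-2-(4-nitrophenoxy)pyridine divided by the MIC50 of the test compound. Both were measured in parallel in the same HeLa CPE test (48/72 h microscopic reading) against RV-1A, RV-2 or coxsackievirus A21.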

Enterovirus [25] = assay: Ratio of the MIC50 of 6-(4-Nitro-phenoxy)-nicotinonitrile compared to compound obtained in the same test for Rhinovirus (RV)-1A; assay type: functional; method in brief: as §3
Enterovirus [26] = assay: Antiviral activity against rhinovirus RV-14; assay type: functional; method in brief: as §1
Enterovirus [27] = assay: Antiviral activity against rhinovirus RV-29; assay type: functional; method in brief: as §1
Enterovirus [28] = assay: Antiviral activity against rhinovirus RV-21; assay type: functional; method in brief: as §2
Coxsackievirus [29] = assay: Lowest concentration to reduce viral effect by 50% or more against coxsackie virus A21; assay type: functional; method in brief: as §1
Enterovirus [30] = assay: Antiviral activity against rhinovirus RV-Hanks; assay type: functional; method in brief: as §1
Enterovirus [31] = assay: Ratio of the MIC50 of 6-(4-Nitro-phenoxy)-nicotinonitrile compared to compound obtained in the same test for Rhinovirus (RV)-2; assay type: functional; method in brief: as §3
Enterovirus [32] = assay: Antiviral activity against rhinovirus Polio 2; assay type: functional; method in brief: as §2

N#Cc1ccc(Oc2ccc([N+](=O)[O-])cc2)nc1
Inhibition (Enterovirus [1]): 85%
inhibition at 50 µg/mL (Enterovirus [2]): 8%

CS(=O)(=O)c1ccc(Oc2ccc(Cl)c(Cl)c2)nc1
Inhibition (Enterovirus [1]): 65%
MIC (Enterovirus [3]): 79 µM (≈ 25.1 µg/mL)
MIC (Enterovirus [4]): 7.9 µM (≈ 2.51 µg/mL)
MIC (Enterovirus [5]): < 4.1 µM
MIC (Mengo virus): > 16 µM
MIC50 (Enterovirus [6]): 2 µM (≈ 0.636 µg/mL)
MIC (Enterovirus [7]): 2 µM (≈ 0.636 µg/mL)
MIC (Coxsackievirus [8]): > 7.9 µM
MIC (Enterovirus [9]): < 2 µM
MIC (Enterovirus [10]): 16 µM (≈ 5.09 µg/mL)
MIC (Echovirus): < 4.1 µM
MIC (Enterovirus [11]): 31 µM (≈ 9.86 µg/mL)
MIC (Enterovirus [12]): 20 µM (≈ 6.36 µg/mL)
MIC (Enterovirus [13]): 0.94 µM (≈ 0.299 µg/mL)
MIC (Enterovirus [14]): 4.1 µM (≈ 1.3 µg/mL)
MIC (Enterovirus [15]): < 0.94 µM
inhibition at 50 µg/mL (Enterovirus [16]): 25%
MIC (Coxsackievirus [17]): 39 µM (≈ 12.4 µg/mL)
MIC50 (Enterovirus [18]): 1 µM (≈ 0.318 µg/mL)
MIC (Enterovirus [19]): > 31 µM
Toxicity (HeLa): 157 µM
MIC (Enterovirus [20]): > 39 µM
MIC (Enterovirus C): > 39 µM
MIC (Enterovirus [21]): > 39 µM
MIC (Enterovirus [22]): < 2 µM
MIC (Enterovirus [23]): > 16 µM
Relative activity (Coxsackievirus [24]): 0.65
Relative activity (Enterovirus [25]): 10.4
MIC (Enterovirus [26]): > 31 µM
MIC (Enterovirus [27]): 4.1 µM (≈ 1.3 µg/mL)
MIC (Enterovirus [28]): 31 µM (≈ 9.86 µg/mL)
MIC50 (Coxsackievirus [29]): 20 µM (≈ 6.36 µg/mL)
MIC (Enterovirus [30]): 31 µM (≈ 9.86 µg/mL)
Relative activity (Enterovirus [31]): 10.4

CS(=O)(=O)c1ccc(Oc2ccc(Cl)c(Cl)c2)cc1
Inhibition (Enterovirus [1]): 85%
MIC50 (Enterovirus [6]): 0.79 µM (≈ 0.251 µg/mL)
inhibition at 50 µg/mL (Enterovirus [16]): 10%
MIC50 (Enterovirus [18]): 0.79 µM (≈ 0.251 µg/mL)
Toxicity (HeLa): 158 µM
Relative activity (Coxsackievirus [24]): 3.2
Relative activity (Enterovirus [25]): 32.8
MIC50 (Coxsackievirus [29]): 4.1 µM (≈ 1.3 µg/mL)
Relative activity (Enterovirus [31]): 32.8

O=[N+]([O-])c1ccc(Oc2ccc(Cl)c(Cl)c2)cc1
Inhibition (Enterovirus [1]): 65%
MIC50 (Enterovirus [6]): 22 µM (≈ 6.25 µg/mL)
inhibition at 50 µg/mL (Enterovirus [16]): 30%
MIC50 (Enterovirus [18]): 4.6 µM (≈ 1.31 µg/mL)
Toxicity (HeLa): 352 µM
Relative activity (Coxsackievirus [24]): 5.9
Relative activity (Enterovirus [25]): 5.6
MIC50 (Coxsackievirus [29]): 0.88 µM (≈ 0.25 µg/mL)
Relative activity (Enterovirus [31]): 2.4

Cc1ccc(Oc2ccc([N+](=O)[O-])cc2C#N)cc1
MIC50 (Enterovirus [6]): 5.1 µM (≈ 1.3 µg/mL)
MIC50 (Enterovirus [18]): 5.1 µM (≈ 1.3 µg/mL)
Toxicity (HeLa): 39 µM
Relative activity (Coxsackievirus [24]): 2.2
Relative activity (Enterovirus [25]): 4.1
MIC50 (Coxsackievirus [29]): 2.4 µM (≈ 0.61 µg/mL)
Relative activity (Enterovirus [31]): 2

CS(=O)(=O)c1ccc(Oc2ccc(Cl)cc2)cc1
MIC50 (Enterovirus [6]): 4.4 µM (≈ 1.24 µg/mL)
MIC50 (Enterovirus [18]): 4.4 µM (≈ 1.24 µg/mL)
Toxicity (HeLa): 44 µM
Relative activity (Coxsackievirus [24]): 11.8
Relative activity (Enterovirus [25]): 11.8
MIC50 (Coxsackievirus [29]): 2.2 µM (≈ 0.622 µg/mL)
Relative activity (Enterovirus [31]): 5.9

CSc1ccc(Oc2ccc(Cl)c(Cl)c2)nc1
MIC50 (Enterovirus [6]): 9 µM (≈ 2.58 µg/mL)
MIC50 (Enterovirus [18]): 4 µM (≈ 1.14 µg/mL)
Toxicity (HeLa): 87 µM
Relative activity (Coxsackievirus [24]): 4.6
Relative activity (Enterovirus [25]): 6.5
MIC50 (Coxsackievirus [29]): 9 µM (≈ 2.58 µg/mL)
Relative activity (Enterovirus [31]): 5.8

N#Cc1cc([N+](=O)[O-])ccc1Oc1ccc(Cl)cc1Cl
MIC50 (Enterovirus [6]): 0.52 µM (≈ 0.161 µg/mL)
MIC50 (Enterovirus [18]): 0.97 µM (≈ 0.3 µg/mL)
Toxicity (HeLa): > 324 µM
Relative activity (Coxsackievirus [24]): 13.3
Relative activity (Enterovirus [25]): 85.6
MIC50 (Coxsackievirus [29]): 3.9 µM (≈ 1.21 µg/mL)
Relative activity (Enterovirus [31]): 49.8

Cc1ccc(Oc2ccc(S(C)(=O)=O)cc2)cc1
MIC50 (Enterovirus [6]): 25.4 µM (≈ 6.66 µg/mL)
MIC50 (Enterovirus [18]): 50.8 µM (≈ 13.3 µg/mL)
Toxicity (HeLa): 203 µM
Relative activity (Coxsackievirus [24]): 1
Relative activity (Enterovirus [25]): 0.51
MIC50 (Coxsackievirus [29]): 25.4 µM (≈ 6.66 µg/mL)
Relative activity (Enterovirus [31]): 1

N#Cc1cc([N+](=O)[O-])ccc1Oc1ccc(Br)cc1
MIC50 (Enterovirus [6]): 3.8 µM (≈ 1.21 µg/mL)
MIC50 (Enterovirus [18]): 3.8 µM (≈ 1.21 µg/mL)
Toxicity (HeLa): > 313 µM
Relative activity (Coxsackievirus [24]): 3.3
Relative activity (Enterovirus [25]): 6.8
MIC50 (Coxsackievirus [29]): 7.8 µM (≈ 2.49 µg/mL)
Relative activity (Enterovirus [31]): 6.8

N#Cc1cc([N+](=O)[O-])ccc1Oc1ccc(Cl)c(Cl)c1
Inhibition (Enterovirus [1]): 100%
MIC (Enterovirus [3]): 0.97 µM (≈ 0.3 µg/mL)
MIC (Enterovirus [4]): < 0.97 µM
MIC (Enterovirus [5]): < 1 µM
MIC (Mengo virus): > 1.6 µM
MIC50 (Enterovirus [6]): 0.26 µM (≈ 0.0804 µg/mL)
MIC (Enterovirus [7]): 0.81 µM (≈ 0.25 µg/mL)
MIC (Coxsackievirus [8]): 4.9 µM (≈ 1.51 µg/mL)
MIC (Enterovirus [9]): 0.81 µM (≈ 0.25 µg/mL)
MIC (Enterovirus [10]): 0.81 µM (≈ 0.25 µg/mL)
MIC (Echovirus): 0.97 µM (≈ 0.3 µg/mL)
MIC (Enterovirus [11]): 0.42 µM (≈ 0.13 µg/mL)
MIC (Enterovirus [12]): 0.42 µM (≈ 0.13 µg/mL)
MIC (Enterovirus [32]): 1.9 µM (≈ 0.587 µg/mL)
MIC (Enterovirus [13]): 0.52 µM (≈ 0.161 µg/mL)
MIC (Enterovirus [14]): 0.97 µM (≈ 0.3 µg/mL)
MIC (Enterovirus [15]): 0.81 µM (≈ 0.25 µg/mL)
inhibition at 50 µg/mL (Enterovirus [16]): 0%
MIC (Coxsackievirus [17]): 4.9 µM (≈ 1.51 µg/mL)
MIC50 (Enterovirus [18]): 0.26 µM (≈ 0.0804 µg/mL)
MIC (Enterovirus [19]): < 1.9 µM
Toxicity (HeLa): > 324 µM
MIC (Enterovirus [20]): 0.52 µM (≈ 0.161 µg/mL)
MIC (Enterovirus [21]): 2 µM (≈ 0.618 µg/mL)
MIC (Enterovirus [22]): 0.81 µM (≈ 0.25 µg/mL)
MIC (Enterovirus [23]): 0.81 µM (≈ 0.25 µg/mL)
Relative activity (Coxsackievirus [24]): 99.6
Relative activity (Enterovirus [25]): 319
MIC (Enterovirus [26]): 3.2 µM (≈ 0.989 µg/mL)
MIC (Enterovirus [27]): 0.81 µM (≈ 0.25 µg/mL)
MIC (Enterovirus [28]): 1.9 µM (≈ 0.587 µg/mL)
MIC50 (Coxsackievirus [29]): 0.52 µM (≈ 0.161 µg/mL)
MIC (Enterovirus [30]): 0.42 µM (≈ 0.13 µg/mL)
Relative activity (Enterovirus [31]): 99.6
